Assay outcomes (PubChem BioAssay)
Myeloid diff MLP = myeloid differentiation induction; ER-HoxA9 myeloid progenitors, lysozyme-GFP differentiation, flow cytometry; calls only at 10 µM; actives 1% (n = 360,000); AID 624256;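 active = normalized GFP-positive differentiation at or above the plate's own cutoff, the solvent-only control mean plus 3 SD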;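 note: cells exposed to compound for four days before flow analysis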
MC4R antagonist = antagonists of human melanocortin 4 receptor (MC4R). P32245. MC4R-expressing cells, MTII-stimulated cAMP, LANCE TR-FRET. inhibition, % at 6.5 µM. actives 0.48% (n = 360,000);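 active = inhibition above its plate's cutoff, the mean of tested wells on that plate plus 3 SD, cut at about 29% in these data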;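 note: 0% = Melanotan II alone and 100% = Melanotan II plus saturating MCL0020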
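Assay system: U2OS-MC4R stable cell line; Also added: Melanotan II; Technique: Eu-cAMP/anti-cAMP TR-FRET, emission 671 nm; Times: 30-min compound, 1-h challenge, 1-h detection, room temperature.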
MC4R barr agon = activates human MC4R beta-arrestin recruitment. U2OS MC4R beta-arrestin complementation, luminescence; percent of melanotan II response, DMSO zero. actives 0.98% (n = 360,000). activation, % at 8.9 µM;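 active = activation above a per-plate cutoff, the mean activation of sample wells on that plate plus 3 SD, cut at about 8% in these data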
EBI2 antag = antagonists of human EBI2 receptor; EBI2 beta-arrestin recruitment, luminescence, 7a,25-OHC stimulated; inhibition, % at 5 µM; actives 0.81% (n = 360,000); AID 651636; in the data active = inhibition above about 38%;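 note: enzyme fragment complementation signal reports receptor beta-arrestin coupling in cells; 0% = agonist plus DMSO wells and 100% = wells without agonist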
Target sequence (P32249 whole entry, looked up, the tested form may be a part): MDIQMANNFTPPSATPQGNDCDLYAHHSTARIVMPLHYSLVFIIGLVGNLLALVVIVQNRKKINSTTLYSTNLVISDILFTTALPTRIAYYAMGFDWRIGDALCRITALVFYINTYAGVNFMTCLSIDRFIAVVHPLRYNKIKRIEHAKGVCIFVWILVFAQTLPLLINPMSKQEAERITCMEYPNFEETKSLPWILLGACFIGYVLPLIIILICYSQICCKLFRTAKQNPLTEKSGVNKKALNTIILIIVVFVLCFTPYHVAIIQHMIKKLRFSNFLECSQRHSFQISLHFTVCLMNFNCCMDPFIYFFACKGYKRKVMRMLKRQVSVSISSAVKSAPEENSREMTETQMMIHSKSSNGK
Granule exo inh = blocks lytic granule exocytosis; TALL-104 LAMP-1 surface exposure, flow cytometry; cells stimulated with thapsigargin and PMA; inhibition, % at 10 µM; actives 0.66% (n = 360,000); AID 651702;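 active = inhibition above about 55%, limit read from the data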
EBI2 conf = confirmation of human EBI2 receptor antagonists; EBI2 beta-arrestin luminescence, 7a,25-OHC antagonism; actives 29% (n = 2,400); shares compounds with EBI2 antag; AID 651997; inhibition, % at 5 µM;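 active = inhibition of at least 50%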
EBI2 ag = EBI2 agonism counter-screen | shares compounds with EBI2 antag | activation, % at 5 µM | 2,400 tested, under 10 active | EBI2-expressing cells, agonist mode, luminescence, 60 min; 0% vehicle, 100% 7α,25-dihydroxycholesterol control | AID 652000;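 active = activation of at least 50%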
bGal cs = beta-galactosidase inhibition counter-screen; inhibition, % at 5 µM; purified beta-galactosidase, luminescent Galacton Star, 15 min; actives 1% (n = 2,400); shares compounds with EBI2 antag;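 active = replicate-average signal at least 3 plate SD below neutral wells, shown as high inhibition, flagging enzyme-inhibiting false positives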;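 note: 0% = DMSO wells with enzyme and 100% = wells lacking enzyme; higher means stronger loss of beta-gal luminescence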
Starred values were filed as active, the others as inactive. A selection: hits, their analogues and other compounds. The true share with any hit is near 3.7%.

Screening CCOC(=O)C1=C(C)N=c2s/c(=C/c3ccc(OCC(=O)O)cc3)c(=O)n2C1c1cc(OC)c(OC)c(OC)c1 (stereo not given) returned Myeloid diff MLP inactive, MC4R antagonist -11, MC4R barr agon 1, EBI2 antag 14 and Granule exo inh 16.
Screening CC(C)(C)C(=O)NNC(=O)c1cc2sccc2s1 returned Myeloid diff MLP inactive, MC4R antagonist -4, MC4R barr agon 0, EBI2 antag 2 and Granule exo inh -4.
Screening COc1ccc(OCC(=O)N2CCN(C(=O)c3ccc([N+](=O)[O-])cc3)CC2)cc1 returned Myeloid diff MLP inactive, MC4R antagonist 2, MC4R barr agon 1, EBI2 antag 88*, Granule exo inh -18, EBI2 conf 60*, EBI2 ag 1 and bGal cs 9.
COCC(C)N1CC(O)=C(c2nc(-c3ccc(Cl)cc3)cs2)C1=N (stereo not given) was read as Myeloid diff MLP inactive, MC4R antagonist 13, MC4R barr agon -2, EBI2 antag 10 and Granule exo inh -2.
COc1ccc(Br)c(C(=O)OCC(=O)N2CCC(Cc3ccccc3)CC2)c1 was read as Myeloid diff MLP inactive, MC4R antagonist -2, MC4R barr agon 0, EBI2 antag 10 and Granule exo inh 4.
`O=C(CC[C@H]1O[C@@H](n2cnc3c(NC(=O)c4ccccc4)ncnc32)[C@H](O)[C@@H]1O)NCc1cccc2ccccc12` gave Myeloid diff MLP inactive, EBI2 antag -10 and Granule exo inh -8.
For Cc1cc(N/N=C/c2cccc(Cl)c2)nc(-n2nc(C)cc2C)n1 the results were Myeloid diff MLP inactive, MC4R antagonist 7, MC4R barr agon 0, EBI2 antag 18 and Granule exo inh -6.
`CN(C)C(CNC(=O)CCc1nc2cc(Cl)ccc2n(Cc2ccccc2)c1=O)c1ccccc1` (stereo not given) gave Myeloid diff MLP inactive, MC4R antagonist 10, MC4R barr agon -2, EBI2 antag 7 and Granule exo inh 8.
`Cc1ccc(OCCNC(=O)c2ccc(C)cc2)cc1` gave Myeloid diff MLP inactive, MC4R antagonist 18, MC4R barr agon 0, EBI2 antag 40*, Granule exo inh -5, EBI2 conf 31, EBI2 ag -1 and bGal cs -10.
For OC[C@@H]1CN(Cc2ccc(-c3ccccc3)cc2)C[C@H](n2cnc3c(NC4CC4)ncnc32)O1 the results were Myeloid diff MLP inactive, MC4R antagonist 8, MC4R barr agon 0, EBI2 antag 65*, Granule exo inh 7, EBI2 conf 65*, EBI2 ag -2 and bGal cs -11.
CC(C)(C)S(=O)N1Cc2cc(C(=O)NCc3ccc4c(c3)OCO4)nc(-c3cccc(-c4ccccc4)c3)c2[C@@H]1CCO (stereo not given in full) was read as Myeloid diff MLP inactive, EBI2 antag 46*, Granule exo inh 0, EBI2 conf 23, EBI2 ag -1 and bGal cs 6.
For CCCC(=O)Nc1cc(OC)c(C(=O)OC)cc1Cl the results were Myeloid diff MLP inactive, MC4R antagonist 13, MC4R barr agon 2, EBI2 antag 1 and Granule exo inh 0.
O=C(Nc1ccc(O)cc1)c1ccc2c(c1)C(=O)N(Cc1ccccc1)C2=O was read as Myeloid diff MLP inactive, MC4R antagonist 4, MC4R barr agon -4, EBI2 antag 57*, Granule exo inh 0, EBI2 conf 22, EBI2 ag 1 and bGal cs 9.
O=C(c1cccc(F)c1)N1CCN(C(=O)c2cc(-c3ccc(Cl)cc3Cl)on2)CC1 was read as Myeloid diff MLP inactive, MC4R antagonist 21, MC4R barr agon 5, EBI2 antag 44*, Granule exo inh -2, EBI2 conf 28, EBI2 ag -1 and bGal cs -12.
`O=C(c1cc(Br)c(Br)s1)N1CCN(C/C=C/c2ccccc2)CC1` gave Myeloid diff MLP inactive, MC4R antagonist -3, MC4R barr agon 2, EBI2 antag 65*, Granule exo inh -1, EBI2 conf 35, EBI2 ag 0 and bGal cs 3.
